Source: PubChem
Compounds with a hit are over-represented: about 3% of the library has one in this group of screens.
Ins promoter up = MIN6 insulin promoter up-regulation | MIN6 insulin promoter-GFP reporter, high-content imaging; hits give high values | z-score at 5 µM | 190,000 compounds, 0.3% hits | AID 1625;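 active = z-score above 3 at 5 µM with at least 500 cells counted in the well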
BB579 growth dn = chemicals that inhibit yeast BB579 growth in restrictive medium (lifespan-shortening candidates); 140,000 compounds, 0.51% hits; S. cerevisiae BB579 growth, OD615, 48 h; inhibition, % at 10 µM;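 active = inhibition above a set limit, 3 SD over the mean compound inhibition, cut at about 44% in these data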
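Material: Saccharomyces cerevisiae DeaD strain BB579, replicative lifespan model yeast; buffer or medium: CSMM-D restrictive synthetic medium containing dextrose (glucose); compound: 10 µM single dose, DMSO 0.25%; timing: 48 h compound exposure at 30 °C after 4 h preincubation; signal: turbidity as optical density at 615 nm; benchmarks: positive control amphotericin B 10 µg/mL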
Yeast life ext = extends the lifespan of yeast; S. cerevisiae growth with nicotinamide, OD615; deaD strain in restrictive glucose medium; inhibition of the nicotinamide effect, % at 10 µM; 130,000 compounds, 0.68% hits; AID 775;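 active = inhibition above a set limit, placed 3 SD over the median of all compounds, cut at about 26% in these data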;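 note: 0% = nicotinamide-treated wells and 100% = cells grown without nicotinamide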
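Test system – modified budding yeast, DeaD strain · Compound – single dose 10 µM compound, 0.25% DMSO · Times – culture preincubation 4 h, compound exposure 48 h, both 30 °C · Detection – optical density (absorbance) at 615 nm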
RAM inhibit = inhibitors of the yeast RAM network; inhibition, % at 50 µM; S. cerevisiae dse1pr::URA3 reporter, 5-FOA growth OD615, 2 d; analog-sensitive cbk1-as2 kinase mutant strain; 190,000 compounds, 1.8% hits; AID 868;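 active = inhibition above a set limit, 3 SD over mean compound inhibition, cut at about 8.4% in these data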;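 note: 0% = DMSO-only wells with no growth and 100% = 10 µM 1-NA-PP1 full growth; inhibition rescues growth on 5-FOA so higher OD means more RAM inhibition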
Insulin prom inh = TRM-6 insulin promoter activity inhibition; inhibition, % at 2 µM; AID 1273; 130,000 compounds, 0.9% hits; TRM-6 cells (human fetal islet line), insulin promoter-eGFP reporter, imaging; reporter expression induced with tamoxifen;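 active = inhibition above the mean plus 3 SD, with well images judged a real hit on visual review, cut at about 60% in these data, passing the limit was not always enough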
RAM 5-FOA = RAM network inhibition, efflux-deficient strain; shares compounds with RAM inhibit; S. cerevisiae efflux-deficient reporter strain, 5-FOA growth OD615, 2 days; max inhibition, %; 1,200 tested, under 10 active; call rule not given here;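 note: plate controls were vehicle for no effect and reference inhibitor for full effect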
* marks the source's active call; other numbers are inactive results; nt = not tested or not shown.

SMILES	Ins promoter up	BB579 growth dn	Yeast life ext	RAM inhibit	Insulin prom inh	RAM 5-FOA
O=S(=O)(Nc1ccc(N=Nc2ccc(O)c3ccccc23)cc1)c1ccccc1	nt	-42	2	13*	-47	3
COc1ccc(C2C(=O)c3ccccc3C2=O)cc1OC	nt	nt	nt	1	0	nt
COc1ccc(C(C)(C)C)cc1NC(=S)NCCN1CCOCC1	-0.16	2	-3	-2	nt	nt
COc1cc(OC)cc(C(=O)Nn2c(C)nc3ccccc3c2=O)c1	1.2	-35	-11	0	nt	nt
Cc1cccc(COCC(Cc2ccccc2)N2CCN(C(=O)c3ccc(C(F)(F)F)cc3)CCC2=O)c1 (stereo not given)	0.21	-10	13	13*	-55	1
CCN(CC)S(=O)(=O)c1cccc(-c2nnc(SC(C)C(=O)NCCC3=CCCCC3)o2)c1 (stereo not given)	nt	-26	-12	14*	-56	9
CCOC(=O)C1=C(Cc2ccc(OC)cc2)C(=O)c2ccccc2C1=O	1.2	-52	9	12*	29	3
COc1ccc(Oc2ccc(/C=C/C(=O)c3cccc(OC)c3)cc2[N+](=O)[O-])cc1	0.48	-42	2	11*	43	5
O=C(Cc1c(Cl)cccc1Cl)OCC(=O)N1CCN(C(=O)c2ccco2)CC1	0.31	nt	nt	0	nt	nt
Cc1ccc(OCC(O)Cn2c3ccccc3c3ccccc32)cc1 (stereo not given)	0.02	-60	-17	12*	3	2
O=C(NCc1ccccc1F)c1ccc(S(=O)(=O)Nc2cccc(C(F)(F)F)c2)cc1	nt	-14	1	1	nt	nt
CCCC1S/C(=N/N=C/c2ccc(C)cc2)N(Cc2ccc(OC)cc2)C1=O (stereo not given)	-0.07	-51	9	12*	18	5
COc1ccc(OC)c(/C=C/C(=O)OCC(=O)Nc2cccc(Oc3ccccc3)c2)c1	0.13	-19	4	13*	42	3
Cc1cccc(C)c1N=Cc1c(C(F)(F)F)[nH][nH]c1=O	-0.14	nt	nt	2	nt	nt
COc1ccc(C)cc1S(=O)(=O)N(CC(=O)NCc1ccc(Cl)cc1)Cc1ccccc1	-0.47	-56	15	12*	-13	2
CCc1cc2c(=O)n(Cc3ccco3)c(SCc3c(C)noc3C)nc2s1	-2.1	-49	-3	13*	nt	7
CCCOc1ccc(/C(O)=C2/C(=O)C(=O)N(CCCn3ccnc3)C2c2cccnc2)cc1 (stereo not given)	-0.57	nt	nt	nt	nt	nt
COc1ccc(OC(=O)c2ccc(Cl)cc2)c(C(C)=O)c1	0.04	nt	nt	4	nt	nt
CCOC(=O)c1oc2ccc(Br)cc2c1CSc1nnc(C)s1	0.01	-52	-1	17*	nt	2
CCSC1=N/C(=C\c2ccc3c(c2)OCO3)C(=O)S1	nt	-30	-5	15*	50	6
COc1ccc(S(=O)(=O)N(Cc2ccccc2)Cc2nc(-c3ccccc3)no2)cc1	-1.2	-39	1	11*	17	2
CC(Oc1ccc(-c2ccccc2)c(F)c1)c1ccn(S(=O)(=O)c2ccc(Br)cc2)n1 (stereo not given)	nt	-69	-26	12*	-17	3
Cc1ccc(/C=C/C(=O)OCC(=O)Nc2ccccc2Sc2ccccc2)cc1	0.15	-28	10	19*	10	6
COc1ccc(/C=N/NC(=O)c2cccc(Br)c2)cc1COc1ccccn1	-0.16	nt	nt	nt	nt	nt
CCN(CC(=O)NCc1ccc(F)cc1)C(=O)/C=C/c1ccco1	nt	nt	nt	1	-93	nt
Cc1ccc(CNC(=O)CNC(=S)N(Cc2ccccc2)Cc2ccccc2F)cc1	-0.62	nt	nt	12*	nt	4
CC(C)c1nnc(SCC(=O)NCc2ccco2)n1C	-1.1	-10	-9	0	11	nt
N=c1c2c(-c3ccccc3)c(-c3ccccc3)n(Cc3ccco3)c2ncn1Cc1ccccc1	nt	-41	41	1	-4	nt
COc1ccc(/C=C/C(=O)c2ccc(O)cc2)cc1	0.68	nt	nt	0	nt	nt
COc1ccc(CCN(Cc2cccs2)S(=O)(=O)c2ccc(-n3cnnn3)cc2)cc1OC	nt	-47	-8	4	nt	nt
